Source: PubChem
Only some compounds are listed: those with a hit (about 2.6% of all), similar ones and a draw of the others.
CHT allo act: CHT positive allosteric modulators, primary screen, cell-based, membrane potential dye, choline EC20. High affinity choline transporter 1 (Homo sapiens), Q9GZV3. CHT-expressing cells; stronger effect = higher value; LV-AA mutant CHT in HEK293 cells. B-score at 10 µM. hit rate 0.49% among 310,000;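 active = initial fluorescence not abnormally high and integrated response B-score, plate-corrected, over 3 SD above library mean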
Target sequence (Q9GZV3 whole entry, looked up): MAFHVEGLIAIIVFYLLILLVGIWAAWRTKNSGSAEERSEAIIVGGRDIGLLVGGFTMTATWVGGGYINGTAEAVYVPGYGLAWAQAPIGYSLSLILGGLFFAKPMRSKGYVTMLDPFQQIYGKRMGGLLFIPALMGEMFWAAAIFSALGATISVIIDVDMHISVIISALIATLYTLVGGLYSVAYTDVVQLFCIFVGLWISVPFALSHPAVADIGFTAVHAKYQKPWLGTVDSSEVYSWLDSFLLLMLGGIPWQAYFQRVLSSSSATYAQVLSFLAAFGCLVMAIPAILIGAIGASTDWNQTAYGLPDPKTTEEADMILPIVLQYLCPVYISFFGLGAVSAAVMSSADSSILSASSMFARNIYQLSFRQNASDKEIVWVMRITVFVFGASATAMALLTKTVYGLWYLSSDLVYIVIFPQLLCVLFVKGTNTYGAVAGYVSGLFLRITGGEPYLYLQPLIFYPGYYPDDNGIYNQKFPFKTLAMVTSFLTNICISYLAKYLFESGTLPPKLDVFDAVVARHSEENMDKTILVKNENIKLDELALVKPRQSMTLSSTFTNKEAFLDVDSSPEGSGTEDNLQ
CHT block: inhibitors of human choline transporter CHT. High affinity choline transporter 1 (Homo sapiens), Q9GZV3. CHT-expressing cells, membrane potential dye, choline response; stronger effect = lower value. B-score at 10 µM. hit rate 0.86% among 310,000;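 active = B-score over 3 SD under the library average, and starting fluorescence ratio not unusually high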;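 also: choline stimulus applied at its EC90 after an EC20 pre-addition; B-score computed on integrated fluorescence ratio after choline addition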
PolyA inh: polyadenylation inhibitors in yeast reporter cells, primary screen, luminescence, S. cerevisiae. S. cerevisiae SKY197-pL101 polyadenylation reporter, beta-gal luminescence; efflux-impaired pdr1/pdr3 knockout yeast; score 100 = 6 SD above DMSO. activity score, % at 12 µM. hit rate 0.02% among 300,000. AID 1875, 2009;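 active = lowest replicate activity score at least 50, where 100 means six control SD above control mean; inconclusive = lowest score under 50 but half or more replicates reach 50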;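 also: yeast exposed to compound for 9 h at 30 °C; higher score means more reporter readthrough which indicates perturbed polyadenylation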
T cruzi repl: inhibitors of intracellular T. cruzi growth, primary screen, luminescence, NIH3T3 host cells. inhibition, % (concentration not given with the values). T. cruzi beta-gal in NIH3T3, 90 h. hit rate 1.4% among 300,000. AID 1885, 2009;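 active = mean inhibition across valid replicates above about 55%, limit read from the data; inconclusive = mean below that limit but half or more replicates reach it; inactive = mean below it, under half of replicates reach it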;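 also: signal also drops with host cell toxicity which is not excluded here; higher percent means less beta-gal luminescence so fewer parasites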
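Test system: β-gal T. cruzi (Tulahuen C4) inside NIH/3T3 cells / Quantity: 5,000 cells/well / Measured by: luminescence from GalScreen with 0.05% NP40, read after 60 min / Medium: DMEM plus 2% FBS / Measure: parasite load inhibition, % / Reagent: Tulahuen C4 trypomastigotes, 5000/well / Schedule: co-culture of at least 90 h after 3 h attachment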
A number is an active result; - = inactive; ? = inconclusive; . = no result given.

SMILES	CHT allo act	CHT block	PolyA inh	T cruzi repl
CCCOP(=O)(c1ccc(N(C)C)cc1)C(Nc1ccccc1)c1ccc(C)cc1 (stereo not given)	-	-	59	.
CC(C)CC(=O)NC(c1cccs1)c1ccc2cccnc2c1O (stereo not given)	-	-	-	60
Cn1cc(/C=C/c2cc[n+](C)cc2)c2cc(Cl)ccc21	-	-	-	-
Cc1cccc(CCN=c2c([N+](=O)[O-])nn(-c3ccccc3)n2O)c1	-	-	-	-
O=[N+]([O-])c1ccc(S(=O)(=O)c2ccccc2)nc1	-	-	-	72.6
O=C(NCc1nc(-c2ccc(C(F)(F)F)cc2)no1)Nc1ccc(F)cc1F	-	-	?	-
CC(C)C(=O)NC(c1ccco1)c1ccc2cccnc2c1O (stereo not given)	-	-	-	-
Nc1c(Cl)ncnc1N1CCCC1	-	-	-	-
COc1ccc(C(=O)C2CCCN(Cc3cnc(N4CCOCC4)s3)C2)c(OC)c1 (stereo not given)	-	-	-	61
CN(C(=O)c1cncc(Br)c1)C1C2CC3CC(C2)CC1C3 (stereo not given)	-	-	-	-
CN1CCN(C(=O)CSc2nc(-c3cccs3)cc(-c3cccs3)c2C#N)CC1	-	-	-	-
CC[n+]1c(C=C2C=C(C)OC(C)=C2)sc2ccccc21	.	.	-	73
COc1ccc(/C=C(/C(=O)c2ccc(Cl)cc2Cl)n2cncn2)cc1	-	-	-	62
COc1ccc(C(=O)CCc2ccccc2)c(O)c1	-	-	-	-
COc1ccc(NCc2ccc(OC)c(Cn3ccnc3)c2)c(OC)c1	-	-	-	56
CCC(=O)N1CCN(c2ccc(NC(=O)c3ccc([N+](=O)[O-])o3)cc2)CC1	.	.	-	72
O=C(CCN1CCc2ccccc2C(c2ccccc2)C1)c1ccc2c(c1)OCCO2 (stereo not given)	-	-8.9	-	-
CCN(c1cccc(C)c1)S(=O)(=O)c1cn(CC(=O)OC)c2ccc([N+](=O)[O-])cc12	-	-	-	-
Nc1c(C(=O)O)sc2nc(-c3ccccc3)c3c(c12)CCCC3	-	-	.	-
CC(C)CNC(=S)NC(=O)c1csc([N+](=O)[O-])c1	-	-	-	-
COc1ccc(C(Nc2ccccn2)c2c(NC(=O)c3ccco3)sc(C)c2C)cc1 (stereo not given)	-	-	-	63
COCc1cc(CN2CCCC(C(=O)c3cccc(C(F)(F)F)c3)C2)ccc1OC (stereo not given)	-	-	-	66
O=C(NC1CCCN(Cc2ccc(Cl)cc2)C1)c1ccoc1 (stereo not given)	-	-	-	-
CC(C)c1ccccc1OCC(O)CN1CCN(S(=O)(=O)c2ccc([N+](=O)[O-])cc2)CC1 (stereo not given)	-	-	-	55
CN(Cc1ccc(F)cc1)C(=O)c1cccc(OCc2ccccc2)c1	-	-	-	-
SMILES	CHT allo act	CHT block	PolyA inh	T cruzi repl
O=C(CSc1oc(-c2cccs2)nc1S(=O)(=O)c1ccccc1)NC1CCCCC1	-	-	-	60.2
CCOc1cccc(CN2CCCC(N3CCc4cc(OC)c(OC)cc4C3)C2)c1O (stereo not given)	-	-	-	65
CCN(CC)CCNC(=O)c1cn(CC)c2cc(N3CCN(C)CC3)c(F)cc2c1=O	-	-	-	-
CC(C)n1cc(CN2CCN(C)C(CCO)C2)c2ccccc21 (stereo not given)	-	-	-	59
O=C(Nc1cccc(-c2nc3ncccc3o2)c1)c1ccccc1	-	-	-	60.5
O=C(O)CN1C(=O)/C(=C\c2cc([N+](=O)[O-])ccc2OCc2ccccc2Cl)SC1=S	-	-6.2	-	-
COc1ccc(C(=O)C2CCCN(Cc3cccc4c3OCO4)C2)cc1OC (stereo not given)	-	-	-	62
COc1cc(C(=O)OCCCN(C)C)cc(OC)c1OC	-	-	-	-
O=C(NCc1ccccc1)C(c1ccccn1)N(C(=O)c1csnn1)c1ccccc1F (stereo not given)	-	-	-	-
Cc1ccc(S(=O)(=O)NCc2ccc3c(c2)cc(C)n3C)cc1	-	-	-	64
COC(=O)Cc1c[nH]c2cccc(OCC(O)CN(Cc3ccc([N+](=O)[O-])cc3)C(C)(C)C)c12 (stereo not given)	-	-	-	65
O=C(O)Cc1ccc2c(c1)N(S(=O)(=O)c1cccs1)CC(C(=O)O)O2 (stereo not given)	-	-	?	-
Cc1c(-c2cccc(Cl)c2)nc2ccccc2c1C(=O)OCC(=O)Nc1ccc2c(c1)OCO2	-	-	-	55
Cc1nc(N)nc(N)c1CCCc1ccc(Cl)c(Cl)c1	-	-	-	62
COc1cc(/C(O)=C(\C#N)c2nc3ccccc3[nH]2)cc(OC)c1OC	-	-	-	-
Cn1c(COc2ccc([N+](=O)[O-])cc2)nnc1SCC(=O)NCC1CCCO1 (stereo not given)	-	-	-	-
CC1CCN(S(=O)(=O)c2ccc3c(c2)c(=O)c(C(=O)N2CCOCC2)cn3C)CC1	-	-	-	-
Cc1ccc(-c2nc(C(=O)NCCCN3CCOCC3)cc3c2[nH]c2ccccc23)cc1	-	-	-	56.6
O=C(Nc1ccccc1F)c1ccc([N+](=O)[O-])s1	-	-	-	65
COc1ccc(CN(CC2CCC(C(=O)O)CC2)C(=S)Nc2ccc(C)c(Cl)c2)cc1 (stereo not given)	-	-	-	58
c1ccc(-c2ccnc3ncnn23)nc1	-	-	-	-
CC1(C)NC(=O)N(CC(O)CN(c2ccccc2)S(=O)(=O)c2ccccc2[N+](=O)[O-])C1=O (stereo not given)	-	-	-	-
CCCC(=O)NC(c1ccc(Cl)cc1Cl)c1ccc2cccnc2c1O (stereo not given)	-	-	-	64
OCCCC1CCCN(Cc2cn[nH]c2-c2ccc(F)cc2F)C1 (stereo not given)	-	-	-	-
COc1cccc(C(Nc2ccccn2)c2c(NC(=O)c3ccco3)sc(C)c2C)c1 (stereo not given)	-	-	-	59.2
SMILES	CHT allo act	CHT block	PolyA inh	T cruzi repl
CCCCn1c(=O)[nH]c(=O)c2c(C(=O)OCC)cc(-c3ccc(OC(F)F)cc3)nc21	-	-	-	-
Cc1ccnc(NC(=O)CCC(=O)N(CC(=O)NCCc2ccccc2)c2ccccc2F)c1	-	-	-	-
Cc1ccc(C(=O)N2CCN(c3nc4ccccc4n3C)CC2)cc1	-	-	-	-
Cn1c(=NC(=O)CCl)sc2ccccc21	-	-	-	62
O/N=C(\c1ccccc1)C(O)c1ccccc1 (stereo not given)	-	-	-	-
CCCCCCCOC(=O)C[N+](C)(C)CCOC1CC2CCC1(C)C2(C)C (stereo not given)	.	.	-	62
